Here are results for eight compounds from PubChem BioAssay.

The structures appear in SMILES notation. Active and inactive are the calls of the source.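 Rule for the calls, unless noted: active = a full or partial loss of lipid-probe fluorescence in the fish gall bladder, intestine or both, judged by eye; inactive = no fluorescence loss, or compound toxic to the fish.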

A short description of assay [1]: inhibitors of TNFa-induced NFkB p65 translocation, primary screen, imaging, HUVEC, MLSMR starter and 10KST1 sets (AID 438;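 active = inhibition above 20% together with a positive visual image hit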;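 note: compound added about 3h40 before a 20 min TNFalpha stimulation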;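 for inhibition: signal is the nuclear over cytoplasmic p65 intensity ratio per well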). The conditions noted are these: HUVEC TNFa-induced p65 nuclear translocation; cell count: measured here: nuclei count (cytotoxicity indicator), at 2.08 µM; inhibition: at 2 µM, stronger effect = higher value, 0% TNFa-plus-vehicle, 100% no-TNFa wells.
Assay [2] can be described thus: inhibitors of E-selectin induction by TNFa, primary screen, imaging, HUVEC, immunofluorescence, MLSMR starter and 10KST1 sets (AID 487;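 active = visually confirmed hit in the image check and inhibition above 20%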;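 for inhibition: signal is fraction of cell area covered by stained E-selectin grains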;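 for nuclei count: 100% = median nuclei count of all wells on the same plate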). The conditions noted are these: HUVEC TNFalpha-induced E-selectin immunofluorescence imaging, at 2 µM; inhibition: stronger effect = higher value; nuclei count: measured here: cell number, toxicity.
Assay [3] can be described thus: DUSP6 inhibitors restoring Erk phosphorylation by chemical complementation, primary imaging in DUSP6-transfected HeLa (AID 609;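 active = compounds giving at least 50% inhibition in the cell-based MKP-3 phosphatase rescue imaging test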;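 for inhibition: phospho-Erk level distribution per well compared with pooled transfected vehicle control wells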). The conditions noted are these: HeLa MKP-3 transfected, phospho-Erk imaging KS statistic, at 10 µM, cells stimulated with TPA for 15 min.
For assay [4], the target named is Dual specificity protein phosphatase 6 (Homo sapiens) (UniProt Q16828). Described as above. The conditions noted are these: HeLa MKP-3 transfected, phospho-Erk imaging KS statistic; at 10 µM; stronger effect = higher value; cells stimulated with TPA for 15 min.
The target in assay [5] is Voltage-gated potassium channel subunit beta-2 (Rattus norvegicus) (UniProt P62483). Put plainly: KvBeta enzyme negative modulators, primary screen, biochemical, NADPH fluorescence (AID 622;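 active = fluorescence slope higher than the sample average by over 3 SD, cut at about -0.22 in these data, passing the limit was not always enough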;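 note: slope of raw intensity against log time taken from 70 to 1610 s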). The settings on record: recombinant KvBeta, 4-cyanobenzaldehyde reduction, at 10 µM, stronger effect = higher value.
Assay [6] shares this target. Put plainly: KvBeta positive modulators, primary screen, biochemical, NADPH fluorescence (AID 623;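 active = NADPH fluorescence slope more negative than the mean of all samples by about 3 SD, 99.7% confidence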;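 note: fluorescence intensity change per second fitted from 20 to 320 s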). The conditions noted are these: Recombinant KvBeta, NADPH fluorescence decrease slope, 10 min; at 10 µM; stronger effect = lower value.
Assay [7] concerns the target Alpha-2C adrenergic receptor (Homo sapiens) (UniProt P18825). The assay is described as follows: modulators of alpha2C/GIRK thallium flux, primary screen, cell-based, HEK293 alpha2C/GIRK1/2 (AID 624;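 active = fluorescence slope after compound addition differing from the mean of all screened samples at 99.7% confidence, in either direction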;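 note: slope of fluorescence ratio to pre-addition baseline per second over 15 to 24 s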). The settings on record: thallium flux BTC fluorescence, at 10 µM, actives lie on both sides.
Assay [8] is described as follows: inhibitors of larval lipid processing in zebrafish, primary screen, whole organism, PED6 fluorescence, gall bladder and intestine (AID 686).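 Note: larvae 5 to 7 days old with five fish per well; signal comes from phospholipase A2 cleavage of quenched PED6 carried via bile; overnight exposure to compound and PED6 before scoring.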 The settings on record: Zebrafish larvae PED6 lipid processing, fluorescence scoring; screened at 20 µM (by protocol). In a few lines:
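Test system – live zebrafish larvae aged 5-7 days, whole organism · Buffer or medium – E3 fish medium · Reagent – quenched phospholipase substrate PED6, 100 nM final, ingested by larvae · Doses – 20 µM single dose · Incubation – overnight compound and PED6 incubation · Technique – visual fluorescence microscopy scoring of gall bladder, gut · Read-out basis – visual per-well fluorescence inhibition score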

Assay [9] in a line: inhibitors of Chlamydomonas gravitaxis, primary screen, whole organism, Chlamydomonas reinhardtii, WT vs cilia-less mutant, absorbance, 96-well (AID 463189;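 active = inhibition at or above 50% relative to wild type and mutant plate controls; inactive = inhibition below 50%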;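 note: 0% = wild type cc124 cells in DMSO and 100% = ciliumless bld1 mutant cells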). The conditions noted are these: OD600 absorbance, 2 days, at 10 µM, stronger effect = higher value.
[10] abbreviates: measured here: cell density z-score.
Where [11] appears, read: measured here: nuclear c-Myc green intensity z-score.
Setting [12] is: measured here: nuclear pErk red intensity z-score, stronger effect = higher value.

Voltage-gated potassium channel subunit beta-2 (Rattus norvegicus), sequence (P62483 whole entry, looked up): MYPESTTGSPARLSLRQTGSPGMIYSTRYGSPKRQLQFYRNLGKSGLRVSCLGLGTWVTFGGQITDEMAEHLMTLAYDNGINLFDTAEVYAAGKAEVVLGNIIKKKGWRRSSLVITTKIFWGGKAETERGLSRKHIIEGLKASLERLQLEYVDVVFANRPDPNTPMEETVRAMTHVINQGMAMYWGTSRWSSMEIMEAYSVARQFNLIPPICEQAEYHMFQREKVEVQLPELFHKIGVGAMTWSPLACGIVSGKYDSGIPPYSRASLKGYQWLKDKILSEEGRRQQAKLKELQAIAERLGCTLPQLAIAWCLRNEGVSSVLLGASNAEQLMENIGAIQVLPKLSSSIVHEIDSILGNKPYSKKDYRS
Dual specificity protein phosphatase 6 (Homo sapiens), sequence (Q16828 whole entry, looked up): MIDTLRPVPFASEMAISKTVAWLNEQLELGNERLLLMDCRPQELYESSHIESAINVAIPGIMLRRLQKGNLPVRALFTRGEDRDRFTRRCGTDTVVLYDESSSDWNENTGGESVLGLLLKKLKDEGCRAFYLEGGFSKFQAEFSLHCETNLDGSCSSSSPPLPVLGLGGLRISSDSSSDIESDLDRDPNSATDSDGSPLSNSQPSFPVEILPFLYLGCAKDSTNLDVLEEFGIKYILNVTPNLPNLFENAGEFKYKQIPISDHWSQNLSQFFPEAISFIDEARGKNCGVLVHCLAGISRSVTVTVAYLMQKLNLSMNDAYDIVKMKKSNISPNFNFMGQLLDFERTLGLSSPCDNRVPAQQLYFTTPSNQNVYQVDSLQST
Alpha-2C adrenergic receptor (Homo sapiens), sequence (P18825 whole entry, looked up): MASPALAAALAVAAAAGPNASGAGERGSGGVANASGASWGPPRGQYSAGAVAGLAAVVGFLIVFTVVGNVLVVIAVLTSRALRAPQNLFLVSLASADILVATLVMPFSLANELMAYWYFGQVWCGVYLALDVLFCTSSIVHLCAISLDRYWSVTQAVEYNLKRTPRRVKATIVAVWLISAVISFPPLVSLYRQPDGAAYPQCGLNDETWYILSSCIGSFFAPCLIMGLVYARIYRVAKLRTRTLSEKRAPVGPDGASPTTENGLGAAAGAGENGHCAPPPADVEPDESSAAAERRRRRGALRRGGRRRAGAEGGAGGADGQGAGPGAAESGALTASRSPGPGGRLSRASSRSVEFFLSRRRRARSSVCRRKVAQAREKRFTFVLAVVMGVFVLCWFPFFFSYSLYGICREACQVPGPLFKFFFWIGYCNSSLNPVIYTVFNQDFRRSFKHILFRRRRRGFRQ

In the case of `COc1ccc(CN2CCC(=O)NC2=O)cc1`, in assay [1], the cell count turned out to be 670. Further, the inhibition in [1] was -14.7% (inactive); in assay [2] it was -450% (inactive); in [4], 9.39% (inactive); in assay [9], 2.33% (inactive). Besides, the nuclei count in assay [2] worked out at 162%. Besides, the z-score in assay [3] (setting [10]) was 0.756; in assay [3] (setting [11]), -1.36; in assay [3] (setting [12]) it was 0.0301. In addition, the fluorescence slope in [5] was -0.502 (inactive). Moreover, the NADPH fluorescence slope in [6] was -3.7e-05 (inactive). Also, the slope in assay [7] is 0.00539 (inactive). In addition, the outcome in assay [8] was inactive.

For the compound `CN(C)c1ccc(C=NCCC2(O)CCOC(C)(C)C2)cc1` (centres undefined), the cell count in [1] came to 326. For the same compound, the inhibition in assay [1] was -27% (inactive); in assay [2], -218% (inactive); in assay [4] it was 8.76% (inactive); in assay [9], -4.27% (inactive). Moreover, in assay [2], the nuclei count is 173%. The z-score is -0.673 in assay [3] (setting [10]), -1.17 in [3] (setting [11]) and -0.362 in assay [3] (setting [12]). Moreover, the fluorescence slope in assay [5] was -0.416 (inactive). Also, the NADPH fluorescence slope in [6] was -0.000167 (inactive). The slope in assay [7] is 0.00576 (inactive). Moreover, the compound was called inactive in assay [8].

Turning to `Nc1nnc(Cc2ccc(Cl)c(Cl)c2)s1`, in assay [1], the cell count turned out to be 621. In addition, the inhibition in [1] is 2.9% (inactive); in assay [2] it was 33.3% (inactive); in [4], -7.86% (inactive); in assay [9] it was 2.91% (inactive). The nuclei count in assay [2] came to 174%. Besides, the z-score in assay [3] (setting [10]) was 0.377; in assay [3] (setting [11]), 1.31; in [3] (setting [12]), -0.983. Moreover, the fluorescence slope in assay [5] was -0.369 (inactive). Also, the NADPH fluorescence slope in assay [6] is -3.6e-05 (inactive). Also, the slope in assay [7] is 0.00535 (inactive). The compound was classed as inactive in [8].

For `CC1(C)NC(=O)N(CC(O)COc2ccccc2C(=O)Nc2ccccc2)C1=O` (centres undefined), the cell count in [1] was determined as 418. Further, the inhibition in [1] was -22.7% (inactive); in assay [2], -2.7% (inactive); in assay [4] it was 14% (inactive); in [9], 18.8% (inactive). Besides, in assay [2], the nuclei count was 93.5%. In addition, the figures for the z-score in assay [3] (setting [10]), in assay [3] (setting [11]) and in assay [3] (setting [12]) were -0.97, 1.76 and -1.28, respectively. Also, the fluorescence slope in assay [5] was -0.495 (inactive). In addition, the NADPH fluorescence slope in [6] is -0.000337 (inactive). For the same compound, the slope in assay [7] is 0.00492 (inactive). For the same compound, the outcome in [8] was inactive.

For `CCOC(=O)c1ccccc1OCc1cc(/C=N/n2cncn2)ccc1OC`, in assay [1], the cell count was 430. The inhibition was -16.8% (inactive) in assay [1], -87.5% (inactive) in assay [2], -2.29% (inactive) in assay [4] and -0.944% (inactive) in assay [9]. Further, the nuclei count in [2] is 169%. The results for the z-score in assay [3] (setting [10]), in [3] (setting [11]) and in assay [3] (setting [12]) were 0.277, 0.212 and -0.384, respectively. Also, the fluorescence slope in assay [5] was -0.358 (inactive). Besides, the NADPH fluorescence slope in assay [6] is 1.8e-05 (inactive). Besides, the slope in [7] was 0.00447 (inactive). Further, the outcome in assay [8] was inactive.

Consider `COc1ccccc1N1CCN(CCCCOc2ccc(F)cc2)CC1`, for which, in assay [1], the cell count was determined as 461. Further, the inhibition was -6.8% (inactive) in assay [1], -62.1% (inactive) in assay [2], 26.6% (inactive) in assay [4] and 9.82% (inactive) in [9]. Also, the nuclei count in [2] came out at 116%. For the same compound, the z-score in [3] (setting [10]) is 1.12; in assay [3] (setting [11]), -0.735; in [3] (setting [12]), -0.613. The fluorescence slope in [5] is -0.52 (inactive). Moreover, the NADPH fluorescence slope in assay [6] was -3.7e-05 (inactive). For the same compound, the slope in [7] is 0.00493 (inactive). In addition, in [8], the result was inactive.

Take `C=CCn1c(=S)[nH]c2nc3c(cc2c1=O)CCCC3`: the cell count in assay [1] worked out at 546. In addition, the inhibition in assay [1] is -1% (inactive); in assay [2], -44.7% (inactive); in assay [4], -7.28% (inactive); in [9], -0.142% (inactive). Besides, in assay [2], the nuclei count was found to be 112%. The z-score in assay [3] (setting [10]) was -0.436; in assay [3] (setting [11]) it was 2.14; in assay [3] (setting [12]), 0.929. Further, the fluorescence slope in [5] is -0.428 (inactive). Moreover, the NADPH fluorescence slope in assay [6] is 4.7e-06 (inactive). Moreover, in assay [7], the slope was 0.0129 (inactive). In addition, the compound was called inactive in assay [8].

`CCCc1cc(C(=O)Cc2ccc(F)cc2)c(O)cc1O`: in [1], the cell count was 563. For the same compound, the inhibition was -8.9% (inactive) in assay [1], -180% (inactive) in assay [2], 19.8% (inactive) in [4] and 74.4% (active) in [9]. Moreover, the nuclei count in [2] stood at 128%. Moreover, the z-score was 0.0278 in assay [3] (setting [10]), -0.762 in assay [3] (setting [11]) and -1.21 in assay [3] (setting [12]). Moreover, the fluorescence slope in [5] was -0.507 (inactive). Moreover, in assay [6], the NADPH fluorescence slope was -3.4e-06 (inactive). Besides, the slope in assay [7] was 0.00499 (inactive). The call in [8] was inactive.
